{"data": "Results of several laboratories", "target": "Serine/threonine-protein kinase PLK1 (PLK1, Homo sapiens, UniProt P53350)", "note": "Lines come from different studies, so protocols differ."}
{"Structure (SMILES)": "CN1CC(Oc2cnc(C#N)cc2-c2ccn3nc(NC(=O)C4CC4)cc3c2)C1", "assay": "enzyme activity, inhibitor", "conditions": "1 µM", "measurement": "inhibition", "value": "6%"}
{"Structure (SMILES)": "COc1cc(/C=C/C(=O)CC(=O)/C=C/c2ccc(O)c(OC)c2)ccc1O", "assay": "enzyme activity, inhibitor", "conditions": "1 µM", "measurement": "activity vs control", "value": "75%"}
{"Structure (SMILES)": "Nc1ncnc2occ(-c3ccc(NC(=O)Nc4cc(C(F)(F)F)ccc4F)cc3)c12", "assay": "cell-free assay, inhibitor", "conditions": "20 µM", "measurement": "remaining signal", "value": "100%"}
{"Structure (SMILES)": "CN(c1ccnc(CNc2nc(Nc3ccc4c(c3)CC(=O)N4)ncc2C(F)(F)F)n1)S(C)(=O)=O", "assay": "cell-free assay, competition with immobilised ligand", "conditions": "1 µM", "measurement": "remaining binding", "value": "7.6%"}
{"Structure (SMILES)": "Cc1[nH]c(/C=C2\\C(=O)Nc3ccc(F)cc32)c(C)c1C(=O)N[C@H]1CCN(C(=O)N(C)C)C1", "assay": "enzyme activity, inhibitor", "conditions": "1 µM", "measurement": "remaining activity", "value": "122%"}
{"Structure (SMILES)": "CC(C)(O)[C@H]1CC[C@H](Nc2ccc3ncc(-c4cccc(C(F)(F)F)c4)n3n2)CC1", "assay": "enzyme activity, inhibitor", "conditions": "1 µM", "measurement": "remaining activity", "value": "94.4%"}
{"Structure (SMILES)": "N#CCCc1ccc2c(c1)-c1[nH]c3ccc([N+](=O)[O-])cc3c1CC(=O)N2", "assay": "cell-free assay", "conditions": "0.5 µM", "measurement": "remaining signal", "value": "101%"}
{"Structure (SMILES)": "CN(C)C1CCN(CC#Cc2nn(C3CCCC3)c3nc(NCc4ccccc4)ncc23)C1 (stereo not drawn)", "assay": "enzyme activity, inhibitor, FRET", "conditions": "0.1 µM", "measurement": "inhibition", "value": "-1%"}
{"Structure (SMILES)": "COc1cc2ncnc(Nc3ccc(Oc4ccccc4)c(C)c3C)c2cc1OC", "assay": "enzyme activity, inhibitor", "conditions": "1 µM", "measurement": "inhibition", "value": "-1%"}
{"Structure (SMILES)": "CN(c1ncccc1CNc1nc(Nc2ccc3c(c2)CC(=O)N3)ncc1C(F)(F)F)S(C)(=O)=O", "assay": "enzyme activity, inhibitor", "conditions": "1 µM", "measurement": "inhibition", "value": "22.1%"}
{"Structure (SMILES)": "Cn1nc(C(=O)NCc2ccc(C(=O)O)cc2)cc1-c1ccc2[nH]ccc2c1", "assay": "cell-free assay, competition with immobilised ligand", "conditions": "0.1 µM", "measurement": "remaining binding", "value": "95%"}
{"Structure (SMILES)": "FC(F)(F)Oc1cccc(-c2cnc3ccc(-c4ccncc4)nn23)c1", "assay": "enzyme activity, inhibitor, radiometric", "conditions": "5 µM", "measurement": "activity vs control", "value": "98%"}
{"Structure (SMILES)": "CNCc1ccccc1-c1csc([C@H](C)Nc2nc(C)nc3cc(OC)c(OC)cc23)c1", "assay": "cell-free assay, competition with immobilised ligand", "conditions": "1 µM", "measurement": "remaining binding", "value": "85%"}
{"Structure (SMILES)": "CS(=O)(=O)Nc1cccc(-c2csc(NC(=O)CSc3nc4nccnc4c(=O)n3CCc3ccccc3)n2)c1", "assay": "enzyme activity, inhibitor", "conditions": "10 µM", "measurement": "inhibition", "value": "11%"}
{"Structure (SMILES)": "CC(=O)C1=C(C)N(c2cccc(C(F)(F)F)c2)C(=O)N[C@@H]1c1ccc(C#N)nc1", "assay": "cell-free assay, competition with immobilised ligand", "conditions": "1 µM", "measurement": "remaining binding", "value": "100%"}
{"Structure (SMILES)": "O=C(Nc1cnn(-c2csc(C(=O)NC3COC3)c2)c1)Nc1ccccc1Cl", "assay": "enzyme activity, inhibitor", "conditions": "5 µM", "measurement": "remaining activity", "value": "97%"}
{"Structure (SMILES)": "Cc1cc(-n2nc(Cc3cc(F)cc(C(F)(F)F)c3)nc2C)ccc1C(N)=O", "assay": "cell-free assay, competition with immobilised ligand", "conditions": "1 µM", "measurement": "remaining binding", "value": "100%"}
{"Structure (SMILES)": "CS(=O)(=O)CCNCc1ccc(-c2ccc3ncnc(Nc4ccc(OCc5cccc(F)c5)c(Cl)c4)c3c2)o1", "assay": "cell-free assay", "conditions": "0.5 µM", "measurement": "remaining signal", "value": "99%"}
